High-throughput results as filed in PubChem.
E-sel inducer: E-selectin induction on HUVECs; P16581; HUVEC E-selectin immunofluorescence imaging; normalized: neutral wells 0, TNF-alpha wells 100; activation, % at 7.58 µM; 260,000 compounds, 0.37% hits; AID 686992;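 active = mean E-selectin-positive cell signal at least 10% of the positive control, reached in at least 60% of replicates, without over 20% cell loss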
Target sequence (P16581 whole entry, looked up): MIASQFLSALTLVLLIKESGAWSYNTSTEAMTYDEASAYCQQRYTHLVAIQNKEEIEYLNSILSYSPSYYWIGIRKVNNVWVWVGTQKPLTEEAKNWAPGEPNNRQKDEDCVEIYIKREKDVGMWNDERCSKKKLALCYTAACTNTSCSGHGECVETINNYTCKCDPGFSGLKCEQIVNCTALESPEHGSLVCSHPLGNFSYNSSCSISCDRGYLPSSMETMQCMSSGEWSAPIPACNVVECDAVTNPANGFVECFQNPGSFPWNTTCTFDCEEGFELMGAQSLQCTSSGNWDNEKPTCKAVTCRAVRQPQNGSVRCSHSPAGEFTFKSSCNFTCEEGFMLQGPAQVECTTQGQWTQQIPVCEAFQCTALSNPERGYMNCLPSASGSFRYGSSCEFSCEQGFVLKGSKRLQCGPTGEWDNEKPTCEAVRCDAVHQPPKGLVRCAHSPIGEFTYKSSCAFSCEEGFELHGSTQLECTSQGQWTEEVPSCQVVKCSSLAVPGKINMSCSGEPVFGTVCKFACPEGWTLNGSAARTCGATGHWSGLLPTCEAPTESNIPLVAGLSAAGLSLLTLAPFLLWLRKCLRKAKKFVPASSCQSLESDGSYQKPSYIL
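material = human umbilical vein endothelial cells (HUVEC), E-selectin induction | quantity = 3,000 cells/well | medium = EGM-2 growth medium on 0.1% gelatin-coated wells | technique = immunofluorescence imaging | read-out basis = % PE-positive cells | control set = TNF-alpha positive control, DMSO neutral control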
Cneo AK release: Cryptococcus neoformans lysis via adenylate kinase release. C. neoformans lysis, adenylate kinase release luminescence, 4 h; normalised: neutral wells 0, clomiphene wells 100. lysis activity, % at 15 µM. 360,000 compounds, 0.2% hits. AID 651654;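 active = mean lysis activity across replicates of at least 80%, whatever share of replicates individually reach that level; inactive = mean lysis activity below 80%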
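Material – Cryptococcus neoformans yeast cells · Quantity – 5 × 10^6 yeast cells/mL · Buffer or medium – YPD medium · Compound – single dose · Timing – 4 h static compound exposure, 37 °C, read 1 h post-reagent · Signal – adenylate kinase release luminescence · Read-out basis – lysis from increased AK signal · Benchmarks – Clomiphene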
DENV2 CPE: protects cells from dengue virus 2 cytopathic effect | DENV2-infected cells, cytopathic effect rescue, plate reader | CPE inhibition, % at 9.99 µM | AID 651640 | 350,000 compounds, 1.7% hits; in the data active = CPE inhibition above about 20%, passing the limit was not always enough; tested in BHK-21 cells;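 also: 0% = median of neutral control wells and 100% = median of positive control wells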
Ecoli rRNA inh: selective bacterial rRNA inhibition in E. coli | 350,000 compounds, 1.6% hits | E. coli WT GFP vs humanized-ribosome RFP mutants, fluorescence, 24 h; active compounds read low; DMSO median 0, no signal -100 | GFP signal change (wild-type ribosome), % (concentration not given with the values);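 active = significant combined selectivity score with lowered wild-type GFP, culture density cut under 30%, mutant RFP and density less affected; inactive = any of these conditions unmet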
miR122 inh: miR-122 inhibition in Huh7 cells; activation (reporter increase), % at 12.5 µM; 340,000 compounds, 0.3% hits; Huh7 miR-122 Renilla luciferase sensor, 48 h; neutral wells = 0, positive control = 100;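 active = mean replicate activation score at least 90 and every replicate individually at or above 90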;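 also: higher luciferase means less miR-122 activity so hits act as miR-122 inhibitors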
* marks the source's active call; other numbers are inactive results; ? = inconclusive; nt = no result shown; [ ] = another dose, or the depositor's remark. In the library only some 3.1% were active in any assay of this set; here they are far more common.

SMILES | E-sel inducer | Cneo AK release | DENV2 CPE | Ecoli rRNA inh | miR122 inh
O=C(NCC[C@H]1CC[C@H](NC(=O)C2CCCC2)[C@@H](CO)O1)c1ccc(F)cc1 | -1 | 8 | 29* | -2 | 7[16.7 µM]
O=C(COc1ccccc1)Nc1ccc2[nH]ncc2c1 | nt | 2 | ? | 0 | 5
CN1[C@@H]2c3ccc(-c4ccccc4)c(=O)n3C[C@@H]2[C@@H](CO)[C@@H]1C(=O)NC1Cc2ccccc2C1 | 0 | -1 | 2 | -11 | -5[16.7 µM]
CS(=O)(=O)Nc1ccc2c(c1)[C@H]1C[C@H](CC(=O)N3CCc4ccccc4C3)O[C@H](CO)[C@H]1O2 | 0 | 7 | 6 | 2 | -6[16.7 µM]
Cc1ccc(S(=O)(=O)Nc2ccc3c(c2)C(=O)N([C@H](C)CO)C[C@H](C)[C@@H](CN(C)Cc2ccc(C(=O)Nc4ccccc4N)cc2)O3)cc1 | 0 | nt | 20* | -7 | nt
Cc1noc(C)c1NC(=O)Nc1ccc2c(c1)CC(=O)N([C@H](C)CO)C[C@H](C)[C@@H](CN(C)S(=O)(=O)c1c(C)noc1C)O2 | nt | nt | nt | 6 | nt
CCC(=O)Nc1ccc2c(c1)OC[C@H](C)N(C(=O)C1CC1)C[C@@H](C)[C@H](OC)CN(C)C2=O | 1 | -2 | -5 | 1 | 14[16.7 µM]
CCC(=O)c1cn(CC(=O)Nc2cccc(C)c2)c2ccccc12 | nt | 5 | 69* | 2 | 4
CC(C)NC(=O)N(C)C[C@@H]1Oc2ccc(NS(=O)(=O)c3cccs3)cc2CC(=O)N([C@@H](C)CO)C[C@@H]1C | -16 | 0 | 22* | 6 | 0[16.7 µM]
Cc1cc(OCC(O)CNC(C)c2ccccc2)ccc1C(C)C (centres undefined) | 0 | 4 | 39* | -36 | -28
Cc1cnc(NC(=O)CN2CCN(c3ccccn3)CC2)s1 | nt | 0 | nt | 8 | 177*
C[C@H]1CN([C@@H](C)CO)S(=O)(=O)c2ccc(C3=CCCCC3)cc2O[C@H]1CN(C)CC1CC1 | 0 | nt | nt | nt | -7[16.7 µM]
O=C(CCN1C(=O)/C(=C/c2cccs2)SC1=S)Nc1ccc(O)cc1 | 11 | 3 | -1 | -8 | -8
NC(=O)CC(NC(=O)Cc1ccc(Cl)cc1)c1ccc(NCc2ccccc2)c([N+](=O)[O-])c1 (centres undefined) | 0 | -1 | 28* | 2 | 0
C[C@H]1CCCCO[C@H](CN(C)C(=O)Cc2ccccc2)[C@@H](C)CN([C@@H](C)CO)C(=O)c2cc(NC(=O)NC3CCCCC3)ccc2O1 | 0 | -5 | 25* | -2 | -5[16.7 µM]
O=c1[nH]c(=S)[nH]c2c1C(c1ccc(Cl)cc1)OC(CCc1ccccc1)C2 (centres undefined) | nt | 3 | 101* | nt | 1
Cn1cnc(S(=O)(=O)N2C[C@H](O)COC[C@H]3O[C@H](CC(=O)NCc4ccc(F)cc4)CC[C@@H]32)c1 | 0 | 2 | -10 | 4 | 12[16.7 µM]
COc1ccccc1N(CC(=O)NCCSc1ccccc1)S(=O)(=O)c1ccccc1 | nt | -5 | 13 | -31* | 7
O=C(Nc1ccc(N2CCN(C(=O)c3ccccc3)CC2)c(Cl)c1)c1ccc(Br)o1 | nt | nt | -9 | -23* | 38
COCCC(=O)N1CCC(Oc2ccc(C(=O)N3CCCCCC3)cc2)CC1 | nt | -1 | 3 | -1 | -1
COc1ccc(S(=O)(=O)Nc2ccc3c(c2)C(=O)N([C@H](C)CO)C[C@@H](C)[C@@H](CN(C)S(C)(=O)=O)OCCCC[C@H](C)O3)cc1 | 0 | 0 | 0 | 4 | -2[16.7 µM]
CCCNC(=O)N[C@H]1C=C[C@H](CC(=O)N2CCN(C)CC2)O[C@H]1CO | 0 | -5 | -10 | 1 | nt
O=C(Nc1ccc(S(=O)(=O)Nc2cnc3ccccc3n2)cc1)c1ccc(Cl)cc1Cl | 1 | 3 | -3 | 12 | 17
CCC(C(=O)NCCc1ccc(C)cc1)n1nc(C)c2c(C)n(-c3ccccc3)nc2c1=O (centres undefined) | 0 | 4 | 2 | -21* | -3
CCOc1ccc(CSC2=NCCN2)cc1Cl | nt | nt | nt | nt | 277*
Cc1ccc(S(=O)(=O)Nc2ccc3c(c2)C(=O)N([C@@H](C)CO)C[C@H](C)[C@@H](CN(C)C(=O)NC(C)C)OCCCC[C@@H](C)O3)cc1 | 1 | nt | 22* | 4 | nt
CC(=O)N1CC2(C1)[C@H](c1ccccc1)[C@H](CO)N2S(=O)(=O)c1ccccc1 | 0 | nt | -12 | 0 | nt
